Measurements as given in ChEMBL document CHEMBL1124157, “Absolute configurations and pharmacological activities of the optical isomers of fluoxetine, a selective serotonin-uptake inhibitor” (J Med Chem, 1988).

Columns and labels:
Assay type in all cases: functional
Mus musculus [1] = organism: Mus musculus; experiment: Inhibition of serotonin uptake carrier in mice
Rattus norvegicus = organism: Rattus norvegicus; experiment: Ability to antagonize saccharin-induced drinking (palatability-induced ingestion) in rats
Method in brief: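 Long-Evans hooded male rats (400–600 g, n=24), individually housed, given 2 h weekday access to 0.01 M sodium saccharin; water and chow free except 0.5 h before and during access. Drug ip, 1 mL/kg, 0.5 h before access. Intake expressed as ratio to nearest noninjection (Thursday) control, normalized to distilled-water group = 100%; mean of four to six rats; ED50 with 95% confidence limits.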

Mus musculus [2] = organism: Mus musculus; experiment: Ability to antagonize p-chloroamphetamine-induced depletion of brain serotonin in mouse
Method in brief: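 Male albino mice (16–20 g), groups of five; compound given ip as aqueous solution, then 1 h later p-chloroamphetamine HCl 20.6 mg/kg ip. Decapitation 6 h after that; whole brains frozen on dry ice, stored at -15 °C, serotonin measured by HPLC with electrochemical detection. ED50 from dose-response.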

Mus musculus [3] = experiment: Antagonistic activity against acetic acid induced abdominal constriction (writhing) in mice, when administered in combination with 0.2 mg/kg of morphine; settings: Abdomen
Method in brief: (§1)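 Male CF-1 mice (~20 g), fasted overnight, five per point, each used once. Drug given sc in distilled water, 10 mL/kg, 20 min before 0.6% acetic acid ip (10 mL/kg). Writhes counted for 10 min starting 5 min after acid. Percent inhibition versus same-day controls; ED50 by probit least-squares of log dose.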

Mus musculus [4] = organism: Mus musculus; experiment: Antagonistic activity against acetic acid induced abdominal constriction (writhing) in mice; settings: Abdomen; method in brief: as §1

For CNCC[C@H](Oc1ccc(C(F)(F)F)cc1)c1ccccc1, the Ki (Mus musculus [1]) was 33 nM, the ED50 (Rattus norvegicus) was 4.9 mg/kg and the ED50 (Mus musculus [2]) was 2.1 mg/kg. It also gave an ED50 (Mus musculus [3]) of 5.7 mg/kg and an ED50 (Mus musculus [4]) of 25.7 mg/kg.

CNCC[C@@H](Oc1ccc(C(F)(F)F)cc1)c1ccccc1 [R-FLUOXETINE] was tested, and the Ki (Mus musculus [1]) was 21 nM, the ED50 (Rattus norvegicus) was 6.1 mg/kg and the ED50 (Mus musculus [2]) was 1.2 mg/kg. The ED50 (Mus musculus [3]) was 3.6 mg/kg and the ED50 (Mus musculus [4]) was 15.3 mg/kg.
